Assays:
[1] = tested on: Plasmodium falciparum; assay: Antimalarial activity against Plasmodium falciparum 3D7; format: functional, organism-based
[2] = tested on: Plasmodium berghei; assay: Antimalarial activity against Plasmodium berghei ANKA infected mice (Mus musculus) by peroral dose; format: functional; conditions: po
[3] = Chemical stability assessed as endoperoxide recovery after 48 hrs by iron degradation study; format: physicochemical; conditions: read-out: Stability
Outline: (§1)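 Endoperoxide (1.0 equiv FeBr₂) was held in THF for 4, 8, 24 or 48 h. The residue was purified by flash column chromatography, and the percent recovery of starting endoperoxide was calculated.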

[4] = Chemical stability assessed as endoperoxide recovery after 8 hrs by iron degradation study; format: physicochemical; conditions: read-out: Stability; outline: as §1
[5] = Chemical stability assessed as endoperoxide recovery after 4 hrs by iron degradation study; format: physicochemical; conditions: read-out: Stability; outline: as §1
[6] = Chemical stability assessed as endoperoxide recovery after 24 hrs by iron degradation study; format: physicochemical; conditions: read-out: Stability; outline: as §1
[7] = Cytotoxicity against african green monkey Vero cells by resazurin reduction assay; format: cell-based; conditions: chlorocebus sabaeus, read-out: TC50 (the source's name)
Outline: (§2)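 Cytotoxicity was read by resazurin reduction. A single full dose-response curve was built from 10 independent drug concentrations to give TOX₅₀.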

[8] = Therapeutic index, ratio of TOX50 for rat H9c(2-1) cells to IC50 Plasmodium falciparum 3D7
Outline: (§3)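 TOX₅₀ came from resazurin reduction, with single full dose-response curves over 10 independent concentrations. The index is TOX₅₀ divided by the IC₅₀ against the P. falciparum 3D7 isolate.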

[9] = tested on: Plasmodium falciparum; assay: Antimalarial activity against Plasmodium falciparum DD2; format: functional, organism-based
[10] = Chemical stability in dichloromethane in presence of formic acid assessed as tetraoxane recovery after 7 days; format: physicochemical; conditions: dichloromethane with formic acid; read-out: Stability
[11] = Chemical stability in water assessed as tetraoxane recovery after 7 days; format: physicochemical; conditions: read-out: Stability
[12] = Chemical stability in dichloromethane assessed as tetraoxane recovery after 7 days; format: physicochemical; conditions: read-out: Stability
[13] = Cytotoxicity against human MRC5 cells by resazurin reduction assay; format: cell-based; conditions: read-out: TC50 (the source's name); outline: as §2
[14] = tested on: Plasmodium falciparum; assay: Antimalarial activity against Plasmodium falciparum GC03; format: functional, organism-based
[15] = Chemical stability in phosphate buffer assessed as tetraoxane recovery at pH 7.4 after 16 hrs; format: physicochemical; conditions: read-out: Stability
[16] = tested on: Plasmodium falciparum; assay: Antimalarial activity against Plasmodium falciparum TM4; format: functional, organism-based
[17] = Therapeutic index, ratio of TOX50 for rat L6 cells to IC50 Plasmodium falciparum 3D7; format: cell-based; outline: as §3
[18] = tested on: Plasmodium falciparum; assay: Antimalarial activity against Plasmodium falciparum PH3; format: functional, organism-based
[19] = tested on: Salmonella typhimurium; assay: Genotoxicity against Salmonella Typhimurium NM2009 assessed as induction of umu operon expression; format: toxicity, organism-based; conditions: salmonella enterica subsp. enterica serovar typhimurium
[20] = tested on: Salmonella typhimurium; assay: Genotoxicity against Salmonella Typhimurium TA 1535/pSK1002 assessed as induction of umu operon expression in presence of rat liver S9 fraction; format: toxicity, organism-based; conditions: salmonella enterica subsp. enterica serovar typhimurium
Outline: (§4)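 SOS/umu assay with rat liver S9-mix for metabolic activation. Tester strains carry plasmid pSK1002 with a umuC-lacZ fusion, and induced β-galactosidase activity is the read-out. Positive controls checked strain response. The highest concentration tested was 50 µM.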

[21] = Therapeutic index, ratio of TOX50 for human […] cells to IC50 Plasmodium falciparum 3D7; format: cell-based; outline: as §3
[22] = tested on: Plasmodium falciparum; assay: Antimalarial activity against Plasmodium falciparum V1/S; format: functional, organism-based; conditions: V1S
[23] = Cytotoxicity against rat H9c(2-1) cells by resazurin reduction assay; format: cell-based; conditions: read-out: TC50 (the source's name); outline: as §2
[24] = Cytotoxicity against human […] cells by resazurin reduction assay; format: cell-based; conditions: read-out: TC50 (the source's name); outline: as §2
[25] = Cytotoxicity against rat L6 cells by resazurin reduction assay; format: cell-based; conditions: read-out: TC50 (the source's name); outline: as §2
[26] = tested on: Plasmodium falciparum; assay: Antimalarial activity against Plasmodium falciparum K1; format: functional, organism-based
[27] = tested on: Salmonella typhimurium; assay: Genotoxicity against Salmonella Typhimurium NM2009 assessed as induction of umu operon expression in presence of rat liver S9 fraction; format: toxicity, organism-based; conditions: salmonella enterica subsp. enterica serovar typhimurium; outline: as §4
[28] = tested on: Plasmodium falciparum; assay: Antimalarial activity against Plasmodium falciparum HB3; format: functional, organism-based
[29] = Therapeutic index, ratio of TOX50 for human MRC5 cells to IC50 Plasmodium falciparum 3D7; format: cell-based; outline: as §3
[30] = Therapeutic index, ratio of TOX50 for african green monkey (Cercopithecus aethiops) Vero cells to IC50 Plasmodium falciparum 3D7; format: cell-based; outline: as §3
[31] = tested on: Salmonella typhimurium; assay: Genotoxicity against Salmonella Typhimurium TA 1535/pSK1002 assessed as induction of umu operon expression; format: toxicity, organism-based; conditions: salmonella enterica subsp. enterica serovar typhimurium
[32] = tested on: Plasmodium falciparum; assay: Antimalarial activity against Plasmodium falciparum

SMILES: C[C@@H]1CC[C@H]2[C@@H](C)C(=O)O[C@@H]3O[C@@]4(C)CC[C@@H]1[C@]32OO4 [ARTEMISININ]
- IC50 [1]: 9.2 nM
- ED50 [2]: 8.42 mg/kg

SMILES: CC(C)S(=O)(=O)N1CCC2(CC1)OOC1(CCCCCCCCCCC1)OO2
- IC50 [1]: 86.4 nM

SMILES: CCS(=O)(=O)N1C2CCC1CC1(C2)OOC2(OO1)C1CC3CC(C1)CC2C3 (centres undefined)
- IC50 [1]: 60.6 nM

SMILES: CS(=O)(=O)N1CCC2(CC1)OOC1(OO2)C2CC3CC(C2)CC1C3
- IC50 [1]: 10.2 nM

SMILES: O=C(CCc1ccc(S(=O)(=O)N2CCC3(CC2)OOC2(OO3)C3CC4CC(C3)CC2C4)cc1)NCCCCNc1ccc([N+](=O)[O-])c2nonc12
- IC50 [1]: 16 nM

SMILES: O=S(=O)(c1ccccc1)N1CCC2(CC1)OCC1(OO2)C2CC3CC(C2)CC1C3 (centres undefined)
- IC50 [1]: > 1000 nM

SMILES: O=S(=O)(c1ccccc1)N1CCC2(CC1)COC1(OO2)C2CC3CC(C2)CC1C3 (centres undefined)
- remaining at 48 h [3]: 43.2%
- remaining at 8 h [4]: 84.9%
- remaining at 4 h [5]: 96.8%
- remaining at 24 h [6]: 56.7%

SMILES: O=S(=O)(c1ccccc1)N1CCC2(CC1)OOC1(O2)C2CC3CC(C2)CC1C3 (centres undefined)
- remaining at 48 h [3]: 0%
- remaining at 8 h [4]: 9%
- IC50 [1]: 4.98 nM
- remaining at 4 h [5]: 11%
- remaining at 24 h [6]: 2.6%

SMILES: O=S(=O)(c1ccccc1)N1CCC2(CC1)OOC1(CCCCCCCCCCC1)OO2
- IC50 [1]: 131 nM

SMILES: CCS(=O)(=O)N1CCC2(CC1)OOC1(CCCCCCCCCCC1)OO2
- IC50 [1]: 29.1 nM

SMILES: CCS(=O)(=O)N1CCC2(CC1)OOC1(OO2)C2CC3CC(C2)CC1C3
- CC50 [7]: > 50 µM
- TI [8]: > 9090
- IC50 [9]: 3 nM
- remaining at 168 h [10]: 92.3%
- remaining at 168 h [11]: 97.8%
- IC50 [1]: 5.55 nM
- remaining at 168 h [12]: 96.2%
- CC50 [13]: > 50 µM
- IC50 [14]: 3 nM
- remaining at 16 h [15]: 93.2%
- IC50 [16]: 2.4 nM
- TI [17]: 5640
- IC50 [18]: 1.9 nM
- Activity [19]: 1.07
- Activity [20]: 0.98
- TI [21]: > 9090
- IC50 [22]: 2.7 nM
- CC50 [23]: > 50 µM
- CC50 [24]: > 50 µM
- CC50 [25]: 31 µM
- IC50 [26]: 3 nM
- Activity [27]: 0.95
- IC50 [28]: 3.8 nM
- TI [29]: > 9090
- TI [30]: > 9090
- Activity [31]: 1.03

SMILES: O=S(=O)(c1ccc(F)cc1)N1CCC2(CC1)OOC1(OO2)C2CC3CC(C2)CC1C3
- IC50 [1]: 16.7 nM

SMILES: CS(=O)(=O)N1CCC2(CC1)OOC1(CCCCCCCCCCC1)OO2
- IC50 [1]: 27.8 nM

SMILES: O=S(=O)(c1ccc(Cl)cc1)N1CCC2(CC1)OOC1(OO2)C2CC3CC(C2)CC1C3
- IC50 [1]: 22.7 nM

SMILES: O=S(=O)(C1CC1)N1CCC2(CC1)OOC1(OO2)C2CC3CC(C2)CC1C3
- CC50 [7]: > 50 µM
- TI [8]: > 14300
- IC50 [1]: 3.52 nM
- CC50 [13]: > 50 µM
- TI [17]: > 14300
- Activity [19]: 1.09
- Activity [20]: 0.99
- TI [21]: > 14300
- CC50 [23]: > 50 µM
- CC50 [24]: > 50 µM
- CC50 [25]: > 50 µM
- Activity [27]: 1.07
- TI [29]: > 14300
- TI [30]: > 14300
- Activity [31]: 1.05

SMILES: C[C@H]1[C@H](OC(=O)CCC(=O)O)O[C@@H]2OC3(C)CC[C@H]4[C@H](C)CC[C@@H]1[C@@]24OO3 (single isomer, unassigned) [SODIUM ARESUNATE]
- IC50 [1]: 0.6 nM
- IC50 [26]: 0.7 nM

SMILES: O=C(CC1CCC2(CC1)OOC1(OO2)C2CC3CC(C2)CC1C3)N1CCOCC1 (centres undefined)
- IC50 [32]: 5.2 nM
- Activity [19]: 1.22
- Activity [20]: 0.98
- Activity [27]: 1.02
- Activity [31]: 1.04

SMILES: Nc1ccc2cc3ccccc3cc2c1 [2-AMINOANTHRACENE]
- Activity [19]: 1.08
- Activity [20]: 7.34
- Activity [27]: 6.09
- Activity [31]: 1.1

SMILES: O=S(=O)(CC(F)(F)F)N1CCC2(CC1)OOC1(OO2)C2CC3CC(C2)CC1C3
- IC50 [1]: 14.3 nM

SMILES: O=S(=O)(c1ccc(C(F)(F)F)cc1)N1CCC2(CC1)OOC1(OO2)C2CC3CC(C2)CC1C3
- IC50 [1]: 20.7 nM

SMILES: CCN(CC)Cc1cc(Nc2ccnc3cc(Cl)ccc23)ccc1O
- IC50 [9]: 6.1 nM
- IC50 [14]: 4.5 nM
- IC50 [16]: 6.4 nM
- IC50 [18]: 4.7 nM
- IC50 [22]: 7.7 nM
- IC50 [26]: 10.2 nM
- IC50 [28]: 5.9 nM

SMILES: O=C(N1CCOCC1)N1CCC2(CC1)OOC1(OO2)C2CC3CC(C2)CC1C3
- IC50 [1]: 4.7 nM

SMILES: O=S(=O)(c1ccccc1)N1CCC2(CC1)OOC1(OO2)C2CC3CC(C2)CC1C3
- remaining at 48 h [3]: 69%
- remaining at 8 h [4]: 80.5%
- IC50 [1]: 5.46 nM
- remaining at 4 h [5]: 88.7%
- remaining at 24 h [6]: 72%

SMILES: CC(C)S(=O)(=O)N1CCC2(CC1)OOC1(OO2)C2CC3CC(C2)CC1C3
- IC50 [1]: 5.87 nM

From ChEMBL document CHEMBL1142435, “Two-step synthesis of achiral dispiro-1,2,4,5-tetraoxanes with outstanding antimalarial activity, low toxicity, and high-stability profiles” (J Med Chem, 2008)
